A short description of data set [1]: Inhibition of TPA-induced EBV-early antigen activation in human Raji cells per 32 pmol TPA after 48 hrs. The format is cell-based, human gammaherpesvirus 4. In short, it runs like this:
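EBV-EA induction in Raji cells by 4 mM n-butyric acid plus 32 pmol TPA in RPMI 1640/10% FCS, 37 °C for 48 h, with compound at mol ratios to TPA of 10 to 1000. EA-positive cells counted blind, ≥500 per assay, relative to TPA-only control. IC50 is the mol ratio to TPA giving 50% inhibition, estimated by probit transformation.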

In data set [2] the test system is Raji. Kind of data set: TPA-induced EBV-early antigen activation in human Raji cells at 0.32 nmol after 48 hrs relative to TPA. As to conditions: human gammaherpesvirus 4.
Data set [3] relates to Raji. As to the kind of experiment: TPA-induced EBV-early antigen activation in human Raji cells at 32 nmol after 48 hrs relative to TPA. As to conditions: human gammaherpesvirus 4.
Data set [4] has as its system Raji. Kind of data set: TPA-induced EBV-early antigen activation in human Raji cells at 16 nmol after 48 hrs relative to TPA. As to conditions: human gammaherpesvirus 4.
Data set [5] has as its system Raji. As to the kind of experiment: TPA-induced EBV-early antigen activation in human Raji cells at 3.2 nmol after 48 hrs relative to TPA. As to conditions: human gammaherpesvirus 4.
Data set [6] in a line: Cytotoxicity against human Raji cells assessed as cell viability at 16 nmol after 48 hrs by trypan blue assay. Format: cell-based. As to conditions: read-out: Activity. In short, it runs like this:
(§1)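 Raji cells grown to 10^6 cells/mL, pelleted and resuspended in RPMI 1640 with 10% FCS containing 4 mM n-butyric acid and 32 pmol TPA (20 ng/mL). Test compound added in DMSO at 32, 3.2 or 0.32 nmol (footnote also defines 16 nmol as 500 mol ratio). Incubated 48 h at 37 °C. Viable cells counted by Trypan Blue on a hemocytometer.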

A short description of data set [7]: Cytotoxicity against human Raji cells assessed as cell viability at 0.32 nmol after 48 hrs by trypan blue assay. Format: cell-based. As to conditions: read-out: Activity. In short, it runs like this: as §1
The nature of data set [8]: Cytotoxicity against human Raji cells assessed as cell viability at 32 nmol after 48 hrs by trypan blue assay. The format is cell-based. As to conditions: read-out: Activity. In short, it runs like this: as §1
The nature of data set [9]: Cytotoxicity against human Raji cells assessed as cell viability at 3.2 nmol after 48 hrs by trypan blue assay. The format is cell-based. As to conditions: read-out: Activity. In short, it runs like this:
as §1

`COc1cc2oc3cc(O)c(OC)c(CC=C(C)C)c3c(=O)c2c(O)c1CC=C(C)C` had an IC50 in [1] of 270 molar ratio. In addition, the EBV-EA activation in the data set on Raji [2] is 90.4%; in the data set with Raji [3] it was 0%; in the data set on Raji [4], 20.5%; in the data set on Raji [5] it was 62.6%. In data set [6], the viability at 48 h, 16 nmol is > 80%. Also, the viability at 48 h, 0.32 nmol in data set [7] was > 80%. For the same molecule, the viability at 48 h, 32 nmol in data set [8] was found to be 70%. Also, in data set [9], the viability at 48 h, 3.2 nmol was > 80%.

Regarding `COc1c(O)c(CC=C(C)C)c2oc3cc(O)c(CC=C(C)C)c(O)c3c(=O)c2c1CC=C(C)C`, the IC50 in data set [1] turned out to be 210 molar ratio. Besides, the EBV-EA activation came to 83.8% in the data set with Raji [2], 0% with Raji [3], 16.3% in the data set on Raji [4] and 59.2% in the data set on Raji [5]. In addition, in data set [6], the viability at 48 h, 16 nmol was > 80%. The viability at 48 h, 0.32 nmol in [7] is > 80%. For the same molecule, the viability at 48 h, 32 nmol in [8] was 70%. Moreover, in data set [9], the viability at 48 h, 3.2 nmol is > 80%.

In turn, `CC1=C(/C=C/C(C)=C/C=C/C(C)=C/C=C/C=C(C)/C=C/C=C(C)/C=C/C2=C(C)CCCC2(C)C)C(C)(C)CCC1` [BETA CAROTENE] gave an IC50 in data set [1] of 400 molar ratio. Further, the EBV-EA activation was found to be 100% in the data set on Raji [2], 9.1% in the data set with Raji [3], 34.3% in the data set on Raji [4] and 82.7% in the data set on Raji [5].

On to `COc1c(O)cc2oc3cc(O)c(CC=C(C)C)c(O)c3c(=O)c2c1C/C=C(\C)CCC=C(C)C` [COWANIN], for which, in data set [1], the IC50 worked out at 320 molar ratio. Besides, the EBV-EA activation with Raji [2] was found to be 95.8%; in the data set on Raji [3], 0%; in the data set on Raji [4], 33.6%; in the data set with Raji [5], 71.6%. In addition, in data set [6], the viability at 48 h, 16 nmol is > 80%. Moreover, the viability at 48 h, 0.32 nmol in data set [7] was > 80%. The viability at 48 h, 32 nmol in data set [8] was found to be 70%. Besides, the viability at 48 h, 3.2 nmol in data set [9] is > 80%.

In the case of `COc1c(O)cc2oc3cc(O)c(C/C=C(/C)CO)c(O)c3c(=O)c2c1C/C=C(\C)CCC=C(C)C` [COWANOL], the IC50 in data set [1] amounted to 310 molar ratio. Moreover, the EBV-EA activation in the data set on Raji [2] was determined as 93.1%; with Raji [3] it was 0%; in the data set with Raji [4] it was 30.5%; in the data set with Raji [5], 69.6%. Further, the viability at 48 h, 16 nmol in data set [6] was > 80%. Besides, the viability at 48 h, 0.32 nmol in data set [7] is > 80%. The viability at 48 h, 32 nmol in data set [8] is 70%. Moreover, the viability at 48 h, 3.2 nmol in data set [9] is > 80%.

In [1], `COc1cc2c(=O)c3c(O)c(C/C=C(\C)CCC=C(C)C)c(O)cc3oc2cc1O` [COWAXANTHONE] showed an IC50 of 398 molar ratio. The EBV-EA activation with Raji [2] was found to be 97.5%; in the data set on Raji [3], 0%; in the data set on Raji [4], 40.6%; in the data set with Raji [5] it was 76.6%. In data set [6], the viability at 48 h, 16 nmol was > 80%. The viability at 48 h, 0.32 nmol in data set [7] was > 80%. Moreover, in data set [8], the viability at 48 h, 32 nmol stood at 70%. Also, the viability at 48 h, 3.2 nmol in [9] is > 80%.

In turn, `COc1c(O)cc2oc3cc(O)c(CC=C(C)C)c(O)c3c(=O)c2c1CC=C(C)C` [MANGOSTIN] returned an IC50 in data set [1] of 220 molar ratio. Also, the EBV-EA activation in the data set on Raji [2] was 89.2%; in the data set with Raji [3], 0%; in the data set on Raji [4], 19.1%; in the data set on Raji [5], 60%. The viability at 48 h, 16 nmol in [6] is > 80%. Besides, the viability at 48 h, 0.32 nmol in [7] was > 80%. Moreover, the viability at 48 h, 32 nmol in data set [8] came out at 70%. Besides, the viability at 48 h, 3.2 nmol in data set [9] was > 80%.

Take `CC(C)=CCC/C(C)=C/Cc1c(O)c(O)cc2oc3cc(O)c(CC=C(C)C)c(O)c3c(=O)c12` [NORCOWANIN]: in [1], the IC50 came to 315 molar ratio. The EBV-EA activation in the data set with Raji [2] amounted to 94.2%; with Raji [3] it was 0%; with Raji [4], 31.9%; in the data set with Raji [5], 70.1%. In addition, the viability at 48 h, 16 nmol in data set [6] is > 80%. Also, in data set [7], the viability at 48 h, 0.32 nmol is > 80%. Further, the viability at 48 h, 32 nmol in data set [8] was determined as 70%. Moreover, the viability at 48 h, 3.2 nmol in [9] was > 80%.

The molecule `COc1c(O)cc2oc3cc(O)cc(O)c3c(=O)c2c1C/C=C(\C)CCC=C(C)C` [RUBRAXANTHONE] came in with an IC50 in data set [1] of 340 molar ratio. Also, the EBV-EA activation came to 96.8% in the data set with Raji [2], 0% with Raji [3], 39.5% in the data set with Raji [4] and 74.1% with Raji [5]. In addition, in data set [6], the viability at 48 h, 16 nmol is > 80%. For the same molecule, the viability at 48 h, 0.32 nmol in [7] was > 80%. Moreover, in data set [8], the viability at 48 h, 32 nmol is 70%. Moreover, the viability at 48 h, 3.2 nmol in [9] was > 80%.

For the origin of these results see ChEMBL document CHEMBL1158901, “Chemical constituents of Garcinia fusca: structure elucidation of eight new xanthones and their cancer chemopreventive activity” (J Nat Prod, 2003).
